Tests used:
Format in all cases: functional
Settings in all cases: read-out: DIZ
Aspergillus niger [1] = test: Antifungal activity against Aspergillus niger at 12.5 ug/ml after 72 hrs by well plate method
Aspergillus terreus [2] = test: Antifungal activity against Aspergillus terreus at 12.5 ug/ml after 72 hrs by well plate method
Summary of the method: (§1)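 Sabouraud agar: peptone 10 g, glucose 40 g, agar 20 g per litre water, pH 5.7. Spore suspension made from a loopful of fungus in 3 mL normal saline and lawned on 20 mL agar per dish. Excess decanted, plates dried 1 h at 37 °C. Wells punched and loaded with compound in DMSO (6.25 or 12.5 μg/mL). DMSO control. Triplicate plates held at 25 °C for 72 h. Inhibition zone diameter measured. A. terreus strain NCIM 1325.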

Penicillium sp. [3] = test: Antifungal activity against Penicillium sp. at 6.25 ug/ml after 72 hrs by well plate method
Penicillium sp. [4] = test: Antifungal activity against Penicillium sp. at 12.5 ug/ml after 72 hrs by well plate method
Aspergillus flavus [5] = test: Antifungal activity against Aspergillus flavus at 12.5 ug/ml after 72 hrs by well plate method
Aspergillus flavus [6] = test: Antifungal activity against Aspergillus flavus at 6.25 ug/ml after 72 hrs by well plate method
Aspergillus niger [7] = test: Antifungal activity against Aspergillus niger at 6.25 ug/ml after 72 hrs by well plate method
Aspergillus terreus [8] = test: Antifungal activity against Aspergillus terreus at 6.25 ug/ml after 72 hrs by well plate method; summary of the method: as §1
Xanthomonas sp. [9] = test: Antibacterial activity against Xanthomonas sp. at 12.5 ug/ml after 24 to 48 hrs by well plate diffusion method
Summary of the method: (§2)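 Agar well diffusion: 15-20 mL agar per dish, plates dried 1 h at 37 ± 2 °C in laminar flow, then seeded. Wells cut with an agar punch, each loaded with compound dissolved in DMSO (6.25 or 12.5 μg/mL). DMSO solvent control, ciprofloxacin standard. Plates in triplicate, incubated 37 ± 2 °C for 24–48 h. Inhibition zone diameter read in mm, with SD.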

Staphylococcus aureus [10] = test: Antibacterial activity against Staphylococcus aureus at 6.25 ug/ml after 24 to 48 hrs by well plate diffusion method; summary of the method: as §2
Escherichia coli [11] = test: Antibacterial activity against Escherichia coli at 12.5 ug/ml after 24 to 48 hrs by well plate diffusion method; summary of the method: as §2
Escherichia coli [12] = test: Antibacterial activity against Escherichia coli at 6.25 ug/ml after 24 to 48 hrs by well plate diffusion method; summary of the method: as §2
Staphylococcus aureus [13] = test: Antibacterial activity against Staphylococcus aureus at 12.5 ug/ml after 24 to 48 hrs by well plate diffusion method; summary of the method: as §2
Salmonella sp. [14] = test: Antibacterial activity against Salmonella sp. at 6.25 ug/ml after 24 to 48 hrs by well plate diffusion method; summary of the method: as §2
Salmonella sp. [15] = test: Antibacterial activity against Salmonella sp. at 12.5 ug/ml after 24 to 48 hrs by well plate diffusion method; summary of the method: as §2
Xanthomonas sp. [16] = test: Antibacterial activity against Xanthomonas sp. at 6.25 ug/ml after 24 to 48 hrs by well plate diffusion method; summary of the method: as §2

Row | Compound | zone of inhibition at 12.5 µg/mL (Aspergillus niger [1]) [mm] | zone of inhibition at 12.5 µg/mL (Aspergillus terreus [2]) [mm] | zone of inhibition at 6.25 µg/mL (Penicillium sp. [3]) [mm] | zone of inhibition at 12.5 µg/mL (Penicillium sp. [4]) [mm] | zone of inhibition at 12.5 µg/mL (Aspergillus flavus [5]) [mm] | zone of inhibition at 6.25 µg/mL (Aspergillus flavus [6]) [mm] | zone of inhibition at 6.25 µg/mL (Aspergillus niger [7]) [mm] | zone of inhibition at 6.25 µg/mL (Aspergillus terreus [8]) [mm] | zone of inhibition at 12.5 µg/mL (Xanthomonas sp. [9]) [mm] | zone of inhibition at 6.25 µg/mL (Staphylococcus aureus [10]) [mm] | zone of inhibition at 12.5 µg/mL (Escherichia coli [11]) [mm] | zone of inhibition at 6.25 µg/mL (Escherichia coli [12]) [mm] | zone of inhibition at 12.5 µg/mL (Staphylococcus aureus [13]) [mm] | zone of inhibition at 6.25 µg/mL (Salmonella sp. [14]) [mm] | zone of inhibition at 12.5 µg/mL (Salmonella sp. [15]) [mm] | zone of inhibition at 6.25 µg/mL (Xanthomonas sp. [16]) [mm]
1 | OC(Cn1cncn1)(Cn1cncn1)c1ccc(F)cc1F [FLUCONAZOLE] | 18 | 18 | 19 | 21 | 20 | 15 | 14 | 16 |  |  |  |  |  |  |  | 
2 | Fc1ccc(-c2cc(-c3nc4ccc(Cl)cc4[nH]3)c3cc(Cl)ccc3n2)cc1 | 10 | 9 | 12 | 17 | 17 |  |  | 9 | 10 | 16 | 12 | 12 | 16 | 10 | 13 | 
3 | O=C(O)c1cn(C2CC2)c2cc(N3CCNCC3)c(F)cc2c1=O [CIPROFLOXACIN] |  |  |  |  |  |  |  |  | 22 | 18 |  |  | 20 | 19 | 31 | 18
4 | Fc1ccc(-c2cc(-c3nc4ccccc4[nH]3)c3cc(Cl)ccc3n2)cc1 | 12 | 14 | 16 | 18 |  |  | 10 | 13 | 10 | 12 | 13 |  | 13 |  | 9 | 
5 | Fc1ccc(-c2cc(-c3nc4ccccc4[nH]3)c3cc(F)ccc3n2)cc1 | 12 | 9 | 12 | 12 | 10 |  | 10 | 9 | 14 | 14 | 15 | 10 | 15 | 15 | 15 | 14
6 | Fc1ccc(-c2cc(-c3nc4ncccc4[nH]3)c3ccccc3n2)cc1 | 16 | 10 | 16 | 17 | 11 |  | 14 | 9 | 14 | 16 | 14 | 14 | 16 | 9 | 12 | 10
7 | Fc1ccc(-c2cc(-c3nc4cc(Cl)c(Cl)cc4[nH]3)c3cc(F)ccc3n2)cc1 | 13 | 9 |  | 12 | 15 | 12 | 10 |  | 16 | 14 | 12 |  | 15 | 9 | 12 | 12
8 | COc1ccc2nc(-c3cc(-c4ccc(F)cc4)nc4ccccc34)[nH]c2c1 | 12 | 13 | 16 | 18 | 10 |  | 10 | 12 | 14 | 12 | 14 | 12 | 12 | 10 | 11 | 12
9 | Fc1ccc(-c2cc(-c3nc4ccc(F)cc4[nH]3)c3cc(F)ccc3n2)cc1 | 17 | 9 | 13 | 13 |  |  | 10 | 10 | 14 | 12 | 16 | 16 | 12 | 9 | 13 | 
10 | Fc1ccc(-c2cc(-c3nc4ncccc4[nH]3)c3cc(Cl)ccc3n2)cc1 | 14 | 15 |  | 13 | 10 |  | 12 | 9 | 16 | 14 | 16 | 16 | 18 | 9 | 20 | 15
11 | Fc1ccc(-c2cc(-c3nc4ccc(F)cc4[nH]3)c3ccccc3n2)cc1 | 14 | 12 | 12 | 15 | 14 |  |  | 12 | 13 | 10 | 11 | 10 | 16 | 10 | 11 | 
12 | Fc1ccc(-c2cc(-c3nc4ccc(Cl)cc4[nH]3)c3cc(F)ccc3n2)cc1 | 10 | 14 | 15 | 17 | 10 |  |  | 10 | 12 | 12 | 11 | 10 | 12 |  | 11 | 11

— ChEMBL document CHEMBL2040711, “Synthesis, characterization and antimicrobial studies of some new quinoline incorporated benzimidazole derivatives” (2012)
